Experimental data of several laboratories.

SMILES	assay	system	setting	measurement	value
CC1(CC(F)(F)F)NC(=O)N(c2ccc(F)c(C(F)(F)F)c2)C1=O (stereo not drawn)	metabolic stability	mouse, liver microsomes		microsomal CLint	< 7 µL/min/mg
CC(C)CC(=O)OC[C@H]1O[C@@](C#N)(c2ccc3c(N)ncnn23)[C@H](O)[C@@H]1O	metabolic stability	mouse, hepatocytes	5 µM	hepatocyte CLint	> 318 µL/min/10⁶ cells
NCCOCC(=O)N1CCCC(C(=O)NCc2nc(-c3ccc(-c4ccc(F)cc4)cc3)cs2)C1 (stereo not drawn)		rat, plasma	intravenous, 1 mg/kg	Vd	26 L/kg
C/C=C1/CN2CC[C@@]34c5cc(O)ccc5N(C)[C@]35OC[C@@]4(C(=O)OC)[C@H]1C[C@H]25		male Sprague-Dawley rat, plasma	intravenous, 1 mg/kg	Vd	10.2 L/kg
O=C1NC2(CCC2)C(=O)N1c1ccc(F)c(C(F)(F)F)c1	metabolic stability	mouse, liver microsomes		microsomal CLint	42 µL/min/mg
Cc1[nH]c(C)c(S(=O)(=O)Nc2ccc(S(F)(F)(F)(F)F)c(Cl)c2)c1C(=O)N1CCC(F)(F)C1	metabolic stability	mouse, liver microsomes		microsomal CLint	25.4 µL/min/mg
Cl.Cn1c(=O)n(CCCCN2CCC3(CC2)OCc2ccccc23)c2ccccc21		male Sprague-Dawley rat, plasma	intravenous, 5 mg/kg	Vd	8.4 L/kg
CC[C@H](C)CCCCC(=O)N[C@@H](CCN)C(=O)N[C@H](C(=O)N[C@@H](CCN)C(=O)N[C@H]1CCNC(=O)[C@H]([C@@H](C)O)NC(=O)[C@H](CCN)NC(=O)[C@H](CCN)NC(=O)[C@H](CC(C)C)NC(=O)[C@@H](CC(C)C)NC(=O)[C@H](CCN)NC1=O)[C@@H](C)O		male Sprague-Dawley rat, plasma	intravenous, 5 mg/kg	Vd	0.736 L/kg
Cc1[nH]c(C)c(S(=O)(=O)Nc2ccc(S(=O)(=O)F)c(Cl)c2)c1C(=O)N1CCC(F)(F)C1	metabolic stability	mouse, liver microsomes		microsomal CLint	21.8 µL/min/mg
